Legend:
Rattus norvegicus [1] = experiment: Inhibition of ACTH response to MK-212 by the compound (1 mg/Kg) in rats; assay type: functional
In short: (§1)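 Male Sprague-Dawley rats (200–250 g) received compound (0, 0.1 or 1 mg/kg sc) 20 min before MK-212 sc or solvent. Rats were decapitated 30 min after MK-212, and trunk blood plasma was taken. Rat ACTH was measured by radioimmunoassay (ng/mL), as means ± SEM of eight experiments.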

Rattus norvegicus [2] = experiment: Inhibition of ACTH response to MK-212 by the compound (1 mg/Kg) in rats with solvent; assay type: functional; in short: as §1
Rattus norvegicus [3] = experiment: Inhibition of ACTH response to MK-212 by the compound (0.1 mg/Kg) in rats; assay type: functional; in short: as §1
[4] = biological target: T1, Alpha-1A adrenergic receptor (Bos taurus) (UniProt P18130)
T1 sequence (whole entry): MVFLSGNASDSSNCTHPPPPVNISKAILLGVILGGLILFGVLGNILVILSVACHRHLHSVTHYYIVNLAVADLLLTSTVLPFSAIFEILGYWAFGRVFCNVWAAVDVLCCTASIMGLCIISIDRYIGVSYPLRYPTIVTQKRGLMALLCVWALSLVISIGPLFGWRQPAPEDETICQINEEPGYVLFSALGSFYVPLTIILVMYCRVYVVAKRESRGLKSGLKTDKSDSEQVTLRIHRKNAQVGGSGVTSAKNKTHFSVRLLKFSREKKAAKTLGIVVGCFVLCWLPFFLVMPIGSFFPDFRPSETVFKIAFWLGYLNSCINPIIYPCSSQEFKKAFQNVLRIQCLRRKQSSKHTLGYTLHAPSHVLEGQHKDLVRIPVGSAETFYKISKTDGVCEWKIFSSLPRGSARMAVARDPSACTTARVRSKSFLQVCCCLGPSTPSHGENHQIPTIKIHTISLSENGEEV

[5] = biological target: T2, Alpha-2A adrenergic receptor (Bos taurus) (UniProt Q28838)
T2 sequence (whole entry): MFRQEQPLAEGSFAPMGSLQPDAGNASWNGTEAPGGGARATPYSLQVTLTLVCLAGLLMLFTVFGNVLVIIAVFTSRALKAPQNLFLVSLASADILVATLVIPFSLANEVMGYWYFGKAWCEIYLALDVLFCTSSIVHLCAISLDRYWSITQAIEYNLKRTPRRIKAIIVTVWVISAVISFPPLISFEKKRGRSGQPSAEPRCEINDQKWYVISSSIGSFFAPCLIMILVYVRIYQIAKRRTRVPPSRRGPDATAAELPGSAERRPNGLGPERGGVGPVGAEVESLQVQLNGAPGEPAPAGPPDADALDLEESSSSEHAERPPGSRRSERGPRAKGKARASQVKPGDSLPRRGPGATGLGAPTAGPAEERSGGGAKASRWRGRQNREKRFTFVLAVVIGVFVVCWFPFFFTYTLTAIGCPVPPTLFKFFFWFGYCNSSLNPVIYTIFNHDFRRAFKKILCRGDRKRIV

[6] = biological target: D(1A) dopamine receptor (Bos taurus) (UniProt Q95136); settings: Striatum
[7] = biological target: D(2) dopamine receptor (Bos taurus) (UniProt P20288); settings: Striatum
[8] = biological target: T3, 5-hydroxytryptamine receptor 1A (Homo sapiens) (UniProt P08908); settings: Sus scrofa; Frontal cortex; Membrane
T3 sequence (whole entry): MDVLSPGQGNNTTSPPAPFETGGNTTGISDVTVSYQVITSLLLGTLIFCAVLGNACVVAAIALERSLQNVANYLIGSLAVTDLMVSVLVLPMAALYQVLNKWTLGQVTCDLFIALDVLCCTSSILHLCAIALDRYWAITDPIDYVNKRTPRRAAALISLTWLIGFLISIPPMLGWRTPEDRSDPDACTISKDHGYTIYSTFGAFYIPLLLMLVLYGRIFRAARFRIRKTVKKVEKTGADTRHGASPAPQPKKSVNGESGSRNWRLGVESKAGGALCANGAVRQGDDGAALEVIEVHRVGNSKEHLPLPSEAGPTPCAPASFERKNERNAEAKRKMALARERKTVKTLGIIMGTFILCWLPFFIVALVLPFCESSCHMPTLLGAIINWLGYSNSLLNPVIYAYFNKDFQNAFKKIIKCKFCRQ

[9] = biological target: 5-hydroxytryptamine receptor 2A (Rattus norvegicus) (UniProt P14842); settings: N1E-115
[10] = biological target: 5-hydroxytryptamine receptor 1B (Rattus norvegicus) (UniProt P28564)
[11] = biological target: Serotonin 3 receptor (5HT3) (Mus musculus) (UniProt Q9JHJ5+P23979); settings: Cortex
[12] = biological target: T4, 5-hydroxytryptamine receptor 2C (Homo sapiens) (UniProt P28335)
T4 sequence (whole entry): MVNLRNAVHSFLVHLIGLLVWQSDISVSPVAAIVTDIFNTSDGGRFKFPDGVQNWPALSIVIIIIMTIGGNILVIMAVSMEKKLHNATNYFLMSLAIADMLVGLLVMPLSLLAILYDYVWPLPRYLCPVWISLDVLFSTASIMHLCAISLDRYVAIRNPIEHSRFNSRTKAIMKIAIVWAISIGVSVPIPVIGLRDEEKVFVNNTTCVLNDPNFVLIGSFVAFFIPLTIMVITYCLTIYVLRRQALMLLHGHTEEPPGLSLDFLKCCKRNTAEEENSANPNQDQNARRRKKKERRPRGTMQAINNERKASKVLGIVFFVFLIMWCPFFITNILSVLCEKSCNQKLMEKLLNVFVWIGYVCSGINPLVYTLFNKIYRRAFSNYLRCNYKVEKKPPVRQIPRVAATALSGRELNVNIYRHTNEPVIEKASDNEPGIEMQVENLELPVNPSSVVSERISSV

D(1A) dopamine receptor (Bos taurus), sequence (Q95136 whole entry): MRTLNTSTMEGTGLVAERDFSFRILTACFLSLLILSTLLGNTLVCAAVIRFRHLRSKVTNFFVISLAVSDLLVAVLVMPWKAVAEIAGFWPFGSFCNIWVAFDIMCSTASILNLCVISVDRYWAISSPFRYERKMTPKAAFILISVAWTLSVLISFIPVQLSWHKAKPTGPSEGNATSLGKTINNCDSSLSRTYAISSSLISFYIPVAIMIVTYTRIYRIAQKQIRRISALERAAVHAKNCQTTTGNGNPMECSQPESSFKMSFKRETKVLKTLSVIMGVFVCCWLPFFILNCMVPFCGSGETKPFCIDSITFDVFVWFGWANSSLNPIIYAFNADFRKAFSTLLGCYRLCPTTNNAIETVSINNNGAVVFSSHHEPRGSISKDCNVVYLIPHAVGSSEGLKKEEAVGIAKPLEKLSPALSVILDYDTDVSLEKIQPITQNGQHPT
D(2) dopamine receptor (Bos taurus), sequence (P20288 whole entry): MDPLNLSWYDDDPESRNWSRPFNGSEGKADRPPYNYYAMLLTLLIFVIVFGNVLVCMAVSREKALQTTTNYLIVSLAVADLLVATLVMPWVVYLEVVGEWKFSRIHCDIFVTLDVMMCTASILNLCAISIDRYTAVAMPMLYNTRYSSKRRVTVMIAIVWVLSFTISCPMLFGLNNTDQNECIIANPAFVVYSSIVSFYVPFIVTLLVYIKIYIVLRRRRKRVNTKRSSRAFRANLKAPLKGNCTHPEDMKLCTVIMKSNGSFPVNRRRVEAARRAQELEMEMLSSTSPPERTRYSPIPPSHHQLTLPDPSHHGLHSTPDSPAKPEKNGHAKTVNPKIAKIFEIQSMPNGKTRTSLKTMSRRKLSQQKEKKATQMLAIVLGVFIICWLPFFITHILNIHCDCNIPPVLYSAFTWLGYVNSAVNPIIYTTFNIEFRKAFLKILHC
5-hydroxytryptamine receptor 1B (Rattus norvegicus), sequence (P28564 whole entry): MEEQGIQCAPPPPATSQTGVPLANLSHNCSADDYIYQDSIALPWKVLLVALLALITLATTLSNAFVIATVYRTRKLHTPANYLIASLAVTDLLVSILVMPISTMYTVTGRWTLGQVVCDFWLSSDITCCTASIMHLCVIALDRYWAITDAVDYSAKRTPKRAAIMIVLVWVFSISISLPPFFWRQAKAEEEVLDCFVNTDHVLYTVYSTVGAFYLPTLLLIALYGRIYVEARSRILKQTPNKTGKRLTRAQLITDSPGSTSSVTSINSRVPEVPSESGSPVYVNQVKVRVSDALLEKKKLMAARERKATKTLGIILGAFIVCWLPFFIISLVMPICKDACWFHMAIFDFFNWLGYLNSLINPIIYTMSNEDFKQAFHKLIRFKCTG
5-hydroxytryptamine receptor 2A (Rattus norvegicus), sequence (P14842 whole entry): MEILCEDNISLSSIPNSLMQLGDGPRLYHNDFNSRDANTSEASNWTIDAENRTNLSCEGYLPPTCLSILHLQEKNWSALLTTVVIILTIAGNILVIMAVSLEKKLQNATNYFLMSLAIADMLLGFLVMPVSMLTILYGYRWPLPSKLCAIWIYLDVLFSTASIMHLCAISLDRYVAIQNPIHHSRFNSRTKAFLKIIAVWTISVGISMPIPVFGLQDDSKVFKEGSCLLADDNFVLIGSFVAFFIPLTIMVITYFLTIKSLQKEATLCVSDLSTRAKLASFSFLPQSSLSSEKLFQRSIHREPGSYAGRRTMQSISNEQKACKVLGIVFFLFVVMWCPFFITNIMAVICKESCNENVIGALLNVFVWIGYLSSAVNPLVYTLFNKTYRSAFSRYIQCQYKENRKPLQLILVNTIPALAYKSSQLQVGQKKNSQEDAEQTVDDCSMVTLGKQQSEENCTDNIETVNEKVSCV
Serotonin 3 receptor (5HT3) (Mus musculus), sequence (P23979 whole entry, looked up): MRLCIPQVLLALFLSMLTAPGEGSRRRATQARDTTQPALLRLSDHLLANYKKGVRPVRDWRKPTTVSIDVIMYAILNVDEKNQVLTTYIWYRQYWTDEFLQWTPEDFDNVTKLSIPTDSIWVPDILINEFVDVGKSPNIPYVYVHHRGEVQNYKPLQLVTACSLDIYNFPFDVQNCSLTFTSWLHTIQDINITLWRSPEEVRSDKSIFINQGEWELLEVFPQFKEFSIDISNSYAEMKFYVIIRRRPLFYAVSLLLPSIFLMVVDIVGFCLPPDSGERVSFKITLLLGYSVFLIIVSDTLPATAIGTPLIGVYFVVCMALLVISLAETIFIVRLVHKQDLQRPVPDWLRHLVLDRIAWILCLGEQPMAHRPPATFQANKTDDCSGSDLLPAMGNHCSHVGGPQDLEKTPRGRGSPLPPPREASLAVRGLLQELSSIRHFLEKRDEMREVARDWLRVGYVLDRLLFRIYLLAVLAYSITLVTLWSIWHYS
Serotonin 3 receptor (5HT3) (Mus musculus), sequence (Q9JHJ5 whole entry, looked up): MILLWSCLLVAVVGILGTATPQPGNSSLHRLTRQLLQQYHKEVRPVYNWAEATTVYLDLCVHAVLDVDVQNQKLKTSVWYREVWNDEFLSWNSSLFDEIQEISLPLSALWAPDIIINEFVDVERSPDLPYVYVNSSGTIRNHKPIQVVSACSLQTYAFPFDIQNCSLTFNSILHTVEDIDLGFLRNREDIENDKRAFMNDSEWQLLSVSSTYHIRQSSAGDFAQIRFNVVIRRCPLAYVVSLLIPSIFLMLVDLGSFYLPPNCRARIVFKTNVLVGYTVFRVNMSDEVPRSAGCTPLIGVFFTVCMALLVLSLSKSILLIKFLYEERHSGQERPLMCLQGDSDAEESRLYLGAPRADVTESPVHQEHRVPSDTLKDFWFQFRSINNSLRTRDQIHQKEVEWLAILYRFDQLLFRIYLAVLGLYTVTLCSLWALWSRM

Compound: Cc1nc2sccn2c(=O)c1CCN1CCC(=C(c2ccc(F)cc2)c2ccc(F)cc2)CC1 [RITANSERIN]
- Inhibition (Rattus norvegicus [1]): 95.4 ng/mL
- Inhibition (Rattus norvegicus [2]): 37.2 ng/mL
- Inhibition (Rattus norvegicus [3]): 204.3 ng/mL

Compound: CN1CC[C@@H]2CN3CCc4cccc(c43)[C@@H]2C1 (stereo in doubt; 8) [listing 1 of 2 here]
- Inhibition (Rattus norvegicus [1]): 95.1 ng/mL
- Inhibition (Rattus norvegicus [2]): 38.5 ng/mL
- Inhibition (Rattus norvegicus [3]): 165.8 ng/mL

Compound: CN1CC[C@@H]2CN3CCc4cccc(c43)[C@@H]2C1 (stereo in doubt; 9)
- pKD [4]: 6
- pKD [5]: 6
- pKD [6]: < 5
- pKD [7]: < 5
- pKD [8]: < 5

Compound: CN1CC[C@@H]2CN3CCc4cccc(c43)[C@@H]2C1 (stereo in doubt; 8) [listing 2 of 2 here]
- pKD [4]: 5.6
- pKD [5]: 6.5
- pKD [6]: < 5
- pKD [9]: 6.2
- pKD [7]: < 5
- pKD [10]: 4.6
- pKD [11]: 4.7
- pKD [12]: 7.8
- pKD [8]: 6.1
